Data taken from paper PMC3151333 (Cancer prevention research (Philadelphia, Pa.), 2011).
Read-outs that look alike come from different tables or passages of the source.

How the values were obtained:
[1] = LC-MS/MS determination of protocatechuic acid; format: in vivo, human; settings: for donors whose saliva contained detectable PCA: final (240 minute) time point, 0.2 ng/ml detection limit
[2] = tested on: β-glucosidase; format: biochemical, human; settings: 0.12% in PBS, 3 minute rinse
[3] = cited from earlier work
[4] = format: in vivo, human
[5] = format: in vivo, human; settings: for glucuronide of the parent anthocyanin in saliva (selected ion chromatograms): five minute Rinse III saliva samples; for saliva samples with cyanidin-3 sambubioside glucuronides detected: Rinse III
[6] = 240 minute time point following 10% BRB gel application; cited from earlier work
[7] = tested on: rat liver microsomes; assay: Incubation of cyanidin-3 sambubioside with rat liver microsomes; format: in vitro ADME; settings: similar retention time and tandem mass spectra as in saliva
[8] = Detection of protocatechuic acid O-glucuronide; format: in vivo, human
Procedure, shortened: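 Donors rinsed vigorously with 15 ml augmented BRB rinse (10% final BRB) for 3 min. Saliva was collected at timed intervals, acidified with 5% final formic acid and stored at −80°C. Ion-trap LC-MS coupled to HPLC was tuned by infusing a synthetic PCAOG standard. The run used full scan, zoom scan and CID product-ion scan, and the 329.0>153.0 transition was monitored at 35% energy.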

[9] = after ingestion of a 300 mg dose

With O=C(O)c1ccc(O)c(O)c1 [PCA, protocatechuic acid] the “retention in saliva after rinsing” value ([1]; BRB rinses) was “up to 4 hours”, the “donors whose saliva contained detectable PCA” value ([1]; Rinse I) was 2 of 10 and the “donors whose saliva contained detectable PCA” value ([1]; Rinse II) was 2 of 10. The “donors whose saliva contained detectable PCA” value ([1]; Rinse III) was 6 of 10.

For [H]/N=C(\N/C(=N/[H])NCCCCCCNC(=N)NC(=N)Nc1ccc(Cl)cc1)Nc1ccc(Cl)cc1 [chlorhexidine gluconate], the “donors retaining appreciable functional β-glucosidase activity following rinsing” value [2] is listed as 10 of 11, the “decrease in β-glucosidase in saliva following rinsing (mean ± s.e.m)” value ([2]; saliva 15 minutes after rinsing, n=11, p<0.001) is listed as 69.43% ±7.24 and the “mean peak plasma levels” value [3, 9] is listed as 0.206 µg/g. The “time of mean peak plasma levels” value [3, 9] was 30 min, the “absorption from the gastrointestinal tract” value [3] was “poorly absorbed” and the “fraction retained in the oral cavity following rinsing” value [3] was roughly 30%. For the same compound, the “persistence in human saliva after rinsing” value [3] was “at least 12 hours” and the “retention by local adsorption, then slowly released over time” value [3] was “approximately 30%”.

With OC[C@H]1O[C@@H](Oc2cc3c(O)cc(O)cc3[o+]c2-c2ccc(O)c(O)c2)[C@H](O)[C@@H](O)[C@@H]1O [cyanidin 3-glucoside] the “salivary BRB anthocyanin level, Rinse I relative to Rinse III” value ([4]; in vivo) was “significantly higher”, the “salivary anthocyanin level, Rinse II relative to Rinse I” value ([4]; in vivo) was “significantly lower” and the “glucuronide of the parent anthocyanin in saliva (selected ion chromatograms)” value [5] was “did not reveal any novel peaks”.

In the case of C[C@@H]1O[C@@H](OC[C@H]2O[C@@H](Oc3cc4c(O)cc(O)cc4[o+]c3-c3ccc(O)c(O)c3)[C@H](O)[C@@H](O)[C@@H]2O)[C@H](O)[C@H](O)[C@H]1O [cyanidin 3-rutinoside], the “donors showing detectable rutinoside in saliva” value ([4]; in vivo) is reported as 10 out of 10, the “rutinoside levels in saliva (mean ± S.D.)” value ([4]; in vivo) is reported as 2287.12 ± 489.55 µg/mL and the “salivary BRB anthocyanin level, Rinse I relative to Rinse III” value ([4]; in vivo) is reported as “significantly higher”. The “glucuronide of the parent anthocyanin in saliva (selected ion chromatograms)” value [5] was “did not reveal any novel peaks” and the “donors retaining any salivary anthocyanins, including rutinoside” value [6] was 3 out of 5.

In the case of OC[C@H]1O[C@@H](Oc2cc3c(O)cc(O)cc3[o+]c2-c2ccc(O)c(O)c2)[C@H](O[C@@H]2OC[C@@H](O)[C@H](O)[C@H]2O)[C@@H](O)[C@@H]1O.[Cl-] [cyanidin 3-sambubioside], the “salivary BRB anthocyanin level, Rinse I relative to Rinse III” value ([4]; in vivo) is reported as “significantly higher” and the “metabolite formation on incubation with rat liver microsomes” value [7] is reported as “generated cyanidin-3 sambubioside glucuronides”.

For Oc1cc(O)c2cc(O)c(-c3ccc(O)c(O)c3)[o+]c2c1 [cyanidin], the “time by which salivary cyanidin levels were undetectable” value ([4]; all samples from all rinses) was no more than 60 min and the “aglycone cyanidin in early saliva samples” value ([4]; up to 5 minute post rinse, all three rinse groups, all donors) was “detectable levels”.

With cyanidin-3 sambubioside glucuronides the “saliva samples with cyanidin-3 sambubioside glucuronides detected” value ([5]; 30 minute samples) was 3 of 6, the “saliva samples with cyanidin-3 sambubioside glucuronides detected” value ([5]; five minute time point samples) was 6 of the 6 and the “cyanidin 3-sambubioside glucuronides in saliva” value ([5]; after the 30 minute post rinse samples) was “no cyanidin 3-sambubioside glucuronides were observed”.

For “protocatechuic acid O-glucuronide [PCAOG]”, the “PCAOG peaks in later time point saliva samples” value ([8]; 30, 60, 120 and 240 min after Rinse III, either donor) was “did not reveal any peaks” and the “donors with PCAOG peak detected in saliva” value ([8]; 5 min saliva sample after Rinse III) was 1 of the 2.
